Reference: ChEMBL document CHEMBL4038317, “Discovery of a Benzamide Derivative That Protects Pancreatic β-Cells against Endoplasmic Reticulum Stress” (J Med Chem, 2017)
Active and inactive are the calls of the source. No cut-off for these calls is given here.

Tests used:
INS1 [1] = test: Protection against tunicamycin ER stress-induced suppression of MafA mRNA expression in rat INS-1 cells up to 1 uM after 24 hrs by qRT-PCR analysis; type: functional, cell-based
Procedure, shortened: (§1)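 INS-1 cells were exposed to tunicamycin 0.1 μg/mL with compound or DMSO for 24 h. INS1, INS2, PDX1 and MafA mRNA were measured by qRT-PCR and normalized to cyclophilin A by the comparative Ct method. Triplicate wells, 3 independent experiments.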

Beta-TC6 = test: Cytotoxicity against mouse BetaTC6 cells assessed as reduction in cell viability up to 40 uM after 3 days by CellTiter-Glo assay; type: cell-based; conditions: beta-tc6, 72 h
[2] = biological target: T1, Eukaryotic translation initiation factor 2-alpha kinase 3 (Rattus norvegicus) (UniProt Q9Z1Z1); test: Inhibition of tunicamycin ER stress-induced PERK activation in rat INS-1 cells assessed as suppression of tunicamycin-induced increase in CHOP protein levels up to 10 uM after 8 hrs by Western blot analysis; type: cell-based
T1 sequence (whole entry): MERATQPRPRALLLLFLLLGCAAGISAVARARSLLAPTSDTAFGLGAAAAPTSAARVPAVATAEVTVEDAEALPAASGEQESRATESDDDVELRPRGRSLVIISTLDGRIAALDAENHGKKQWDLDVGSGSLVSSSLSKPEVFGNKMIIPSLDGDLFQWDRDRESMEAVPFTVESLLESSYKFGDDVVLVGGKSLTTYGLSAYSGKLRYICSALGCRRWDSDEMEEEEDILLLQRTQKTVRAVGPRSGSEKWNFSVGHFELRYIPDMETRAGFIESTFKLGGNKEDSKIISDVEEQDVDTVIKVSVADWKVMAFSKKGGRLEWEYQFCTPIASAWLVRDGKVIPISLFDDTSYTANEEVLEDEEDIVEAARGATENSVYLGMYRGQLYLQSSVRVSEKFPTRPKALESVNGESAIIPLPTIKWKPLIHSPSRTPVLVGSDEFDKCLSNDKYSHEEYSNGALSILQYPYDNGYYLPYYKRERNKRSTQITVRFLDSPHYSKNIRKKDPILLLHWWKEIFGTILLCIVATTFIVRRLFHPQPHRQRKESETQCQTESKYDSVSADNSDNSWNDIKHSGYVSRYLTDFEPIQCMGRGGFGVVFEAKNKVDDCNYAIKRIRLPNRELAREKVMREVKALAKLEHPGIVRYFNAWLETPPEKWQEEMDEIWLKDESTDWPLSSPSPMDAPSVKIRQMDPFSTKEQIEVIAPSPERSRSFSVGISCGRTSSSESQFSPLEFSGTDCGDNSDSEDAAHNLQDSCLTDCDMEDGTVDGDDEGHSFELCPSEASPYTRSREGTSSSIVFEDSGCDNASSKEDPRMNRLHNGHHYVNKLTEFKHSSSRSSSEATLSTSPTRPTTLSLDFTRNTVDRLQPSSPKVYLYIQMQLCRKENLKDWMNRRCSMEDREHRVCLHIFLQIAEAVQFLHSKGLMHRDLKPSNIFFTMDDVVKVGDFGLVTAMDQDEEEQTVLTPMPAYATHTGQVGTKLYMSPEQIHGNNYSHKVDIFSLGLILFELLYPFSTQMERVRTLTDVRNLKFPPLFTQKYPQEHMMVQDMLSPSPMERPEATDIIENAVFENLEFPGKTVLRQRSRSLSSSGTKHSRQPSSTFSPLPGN
Procedure, shortened: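 INS-1 cells were exposed to tunicamycin 0.1 μg/mL with compound or DMSO for 8 h. Lysates were immunoblotted for ATF4 and CHOP (1:1000). Bands were quantified by densitometry and normalized to α-tubulin; 3 independent experiments.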

INS1 [3] = test: Protection against tunicamycin ER stress-induced suppression of INS2 mRNA expression in rat INS-1 cells up to 1 uM after 24 hrs by qRT-PCR analysis; type: functional, cell-based; procedure, shortened: as §1
Mus musculus = test: Antidiabetic activity in STZ-induced diabetic overnight fasted C57BL/6 mouse model assessed as blood glucose level at 5 mg/kg, ip administrated qd with streptozotocin for 5 days followed by compound administration alone for 2 more weeks measured at 30 mins post last dose relative to control; type: functional, organism-based
Procedure, shortened: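 Same STZ/compound i.p. regimen in male C57BL/6 mice, vehicle group as control. Intraperitoneal glucose tolerance test in overnight-fasted mice: glucose 2 g/kg i.p., blood glucose read at set times after the glucose load.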

INS1 [4] = test: Cytoprotective activity in rat INS-1 cells assessed as protection against tunicamycin-induced ER stress-mediated reduction in cell viability after 3 days by CellTiter-Glo assay relative tunicamycin; type: functional; conditions: INS1, 72 h
Procedure, shortened: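 INS-1 cells, 3×10^3 per well, were co-treated with tunicamycin 0.1 μg/mL and compound for 72 h. Viability was read as intracellular ATP by luminescence and expressed as fold of no-tunicamycin cells. EC50 and maximum activity were taken as the increase in viability versus tunicamycin alone. Triplicate wells, three independent experiments.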

INS1 [5] = test: Cytoprotective activity in rat INS-1 cells assessed as protection against tunicamycin-induced ER stress-mediated reduction in cell viability after 3 days by CellTiter-Glo assay; conditions: INS1, 72 h
INS1 [6] = test: Cytoprotective activity against tunicamycin ER stress-induced apoptosis in rat INS-1 cells assessed as TUNEL positive cells at 0.1 to 1 uM after 24 hrs by TUNEL/DAPI-based microscopic analysis (reference value: 7%); type: functional

For `O=C(NCc1ccc(C(F)(F)F)cc1)c1cccc(CN2CCCCC2)c1`, the Activity (INS1 [1]) was “Active”, the Activity (Beta-TC6) was “Non-Toxic” and the inhibition [2] was “Active”. For the same compound, the Activity (INS1 [3]) was “Active”, the Activity (Mus musculus) was “Active” and the Emax (INS1 [4]) was 97%. The EC50 (INS1 [5]) was 30 nM and the Activity (INS1 [6]) was 0.5%.
